The values that follow come from ChEMBL document CHEMBL2086292, “Chalcogenopyrylium compounds as modulators of the ATP-binding cassette transporters P-glycoprotein (P-gp/ABCB1) and multidrug resistance protein 1 (MRP1/ABCC1)” (J Med Chem, 2012).

Data set [1] concerns the target T1, MRP1 (Multidrug resistance-associated protein 1) (Homo sapiens, UniProt P33527). Briefly: Inhibition of human MRP1 mediated uptake of [3H]E2-17betaG in HEK cell membrane vesicles at 5 uM by liquid scintillation counting relative to control. The format is cell membranes, HEK293. Conditions: HEK cell membrane vesicles with human MRP1, probe [3H]E2-17betaG. The gist of the method: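 Inside-out vesicles from stably transfected HEK-MRP1 cells (2 μg protein) in Tris-sucrose buffer pH 7.4 with [³H]E₂17βG 400 nM, ATP or AMP 4 mM, MgCl₂ 10 mM, 3 min at 37 °C, compound at 5 μM; DMSO ≤1%; stopped by ice-cold dilution, rapid filtration, scintillation counting; ATP-dependent uptake = ATP minus AMP; duplicate wells.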

The target of another data set is P-gp (ABCB1) (Homo sapiens, UniProt P08183). The experiment in a line: (§1) Induction of ATPase activity of human His10-tagged P-gp expressed in BHK cells assessed as inorganic phosphate release after 30 mins relative to control. The format is cell-based. Conditions: human His10-tagged P-gp expressed in BHK cells, read-out: FC. The gist of the method: (§2)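 Human P-gp with C-terminal His10 tag, stably expressed in BHK cells, purified by Ni-chelate chromatography and mixed 1:1 with 10 mg/mL sheep brain phosphatidylethanolamine in TBS (10 mM Tris/HCl pH 7.4, 150 mM NaCl), then sonicated. Compound titrated, 30 min at 37 °C. Inorganic phosphate released from ATP measured. Vmax expressed as fold over basal activity; KM is the concentration giving half-maximal stimulation.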

Data set [2] addresses T2, ATP-dependent translocase ABCB1 (Homo sapiens, UniProt P08183). The experiment in a line: Inhibition of VER-stimulated human His10-tagged P-gp ATPase activity expressed in BHK cells after 15 mins. The format is cell-based.
Data set [3] can be described thus: Octanol-water partition coefficient, log P of the compound in PBS at pH 7.4 after 1 hr by shake flask method. The format is physicochemical. The method, boiled down:
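Shake-flask method: saturated n-octanol solution shaken with an equal volume of PBS pH 7.4 for 3–5 min, then left to settle 1 h at 23 °C. Concentration in each layer measured spectrophotometrically.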

Data set [4] relates to P-glycoprotein (MDR1). Briefly: P-glycoprotein-mediated transport in MDCK2-MDR1 cells assessed as permeability across apical to basolateral side at 5 uM after 1 hr. Particulars: dog, MDCK-MDR1.
Data set [5] concerns the target T1, MRP1 (Multidrug resistance-associated protein 1). The experiment in a line: Inhibition of human MRP1 mediated uptake of [3H]E2-17betaG in HEK cell membrane vesicles at 30 uM by liquid scintillation counting relative to control. Format: cell membranes, HEK293. Conditions: HEK cell membrane vesicles with human MRP1, probe [3H]E2-17betaG. The gist of the method:
(§3)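 Inside-out membrane vesicles from HEK cells stably transfected with human MRP1. Vesicle protein (2 μg) incubated in Tris-sucrose buffer pH 7.4 with 400 nM [3H]E2-17βG, 4 mM ATP or AMP and 10 mM MgCl2, 3 min at 37 °C, in duplicate; DMSO ≤1% final. Stopped by ice-cold dilution and rapid filtration, then scintillation counted. ATP-dependent uptake taken as ATP minus AMP values; inhibition reported as percent.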

In data set [6] the test system is P-glycoprotein (MDR1). The experiment in a line: P-glycoprotein-mediated transport in MDCK2-MDR1 cells assessed as permeability across basolateral to apical side at 5 uM after 1 hr. Particulars: dog, MDCK-MDR1.
The subject of data set [7] is MDCK-II. Briefly: Inhibition of P-gp expressed in MDCK2-MDR1 cells at 5 uM by calcein AM accumulation assay relative to LSN 335984. The format is cell-based. The gist of the method: (§4)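 MDCKII cells transfected with wild-type human MDR1, seeded at 40000 cells/well and used on day 4. Washed in DPBS with 10 mM HEPES pH 7.4, then compound in the same buffer 30 min at 37 °C. Replaced with compound plus 0.5 μg/mL calcein AM for a further 20 min. Fluorescence read at Ex 485/Em 530 nm. Signal expressed relative to 5 μM LSN 335984, taken as complete inhibition; vehicle 0.25% DMSO. IC50 from 1:1 serial dilutions by variable-slope sigmoidal fit.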

Data set [8] can be described thus: Inhibition of P-gp mediated [3H]VIN efflux in MDCK2-MDR1 cells by scintillation counter. Format: cell-based. Conditions: MDCK-II. The method, boiled down: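 MDCKII-MDR1 monolayers on Transwell filters, used on day 6. Rinsed in DPBSH, then preincubated 30 min at 37 °C with compound ([…]) in BSA/DPBSH. [3H]vinblastine (0.25 μCi/mL) plus compound added basolaterally and fresh compound solution added apically. Apical buffer replaced every 10 min; apical radioactivity counted by scintillation. IC50 fitted.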

Data set [9] is described as follows: Inhibition of P-gp expressed in MDCK2-MDR1 cells by calcein AM accumulation assay. Format: cell-based. Particulars: MDCK-II. The gist of the method:
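MDCKII cells transfected with wild-type human MDR1, seeded at 40000 cells/well and used on day 4. Washed in DPBS with 10 mM HEPES pH 7.4, then compound in the same buffer 30 min at 37 °C. Replaced with compound plus 0.5 μg/mL calcein AM for a further 20 min. IC50 from 1:1 serial dilutions by variable-slope sigmoidal fit.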

For data set [10], the target named is T1, MRP1 (Multidrug resistance-associated protein 1). Briefly: Inhibition of human MRP1-mediated uptake of [3H]E2-17betaG in HEK cell membrane vesicles at 10 uM by liquid scintillation counter. Format: cell membranes, HEK293. Particulars: HEK cell membrane vesicles with human MRP1, probe [3H]E2-17betaG. The method, boiled down:
as §3

For data set [11] the target is unchanged. The experiment in a line: Inhibition of human MRP1-mediated uptake of [3H]E2-17betaG in HEK cell membrane vesicles at 1 uM by liquid scintillation counting relative to control. The format is cell membranes, HEK293. Particulars: HEK cell membrane vesicles with human MRP1, probe [3H]E2-17betaG. The method, boiled down: as §3
The test system of data set [12] is MDCK-II. The experiment in a line: Inhibition of P-gp expressed in MDCK2-MDR1 cells at 25 uM by calcein AM accumulation assay relative to LSN 335984. Format: cell-based. The method, boiled down:
as §4

The nature of data set [13]: Normalized ratio of the compound assessed as ratio of PBA/AB in absence of LSN 335984 to ratio of PBA/AB in presence of LSN 335984 in MDCK2-MDR1 cells at 5 uM after 1 hr. Format: ADME, cell-based, Canis lupus familiaris. Particulars: dog, mdck-mdr1, 1 h. The gist of the method:
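MDCKII-MDR1 cells seeded at 50000 cells/cm² on Transwell filters, used on day 6. Preincubated 30 min with 4.3 mg/mL BSA in DPBSH, with or without 5 μM LSN 335984. Compound (5 μM) added to the apical or basolateral donor chamber and incubated 1 h at 37 °C with nutation. Donor and receiver samples quantified by LC-MS/MS. AB and BA permeabilities calculated. Normalized ratio is the BA/AB ratio without inhibitor divided by the ratio with inhibitor.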

The target of data set [14] is T2, ATP-dependent translocase ABCB1. Described as §1. The format is cell-based. Conditions: bhk, 0.5 h. The gist of the method:
as §2

Chain of P-gp (ABCB1) (P08183 whole entry): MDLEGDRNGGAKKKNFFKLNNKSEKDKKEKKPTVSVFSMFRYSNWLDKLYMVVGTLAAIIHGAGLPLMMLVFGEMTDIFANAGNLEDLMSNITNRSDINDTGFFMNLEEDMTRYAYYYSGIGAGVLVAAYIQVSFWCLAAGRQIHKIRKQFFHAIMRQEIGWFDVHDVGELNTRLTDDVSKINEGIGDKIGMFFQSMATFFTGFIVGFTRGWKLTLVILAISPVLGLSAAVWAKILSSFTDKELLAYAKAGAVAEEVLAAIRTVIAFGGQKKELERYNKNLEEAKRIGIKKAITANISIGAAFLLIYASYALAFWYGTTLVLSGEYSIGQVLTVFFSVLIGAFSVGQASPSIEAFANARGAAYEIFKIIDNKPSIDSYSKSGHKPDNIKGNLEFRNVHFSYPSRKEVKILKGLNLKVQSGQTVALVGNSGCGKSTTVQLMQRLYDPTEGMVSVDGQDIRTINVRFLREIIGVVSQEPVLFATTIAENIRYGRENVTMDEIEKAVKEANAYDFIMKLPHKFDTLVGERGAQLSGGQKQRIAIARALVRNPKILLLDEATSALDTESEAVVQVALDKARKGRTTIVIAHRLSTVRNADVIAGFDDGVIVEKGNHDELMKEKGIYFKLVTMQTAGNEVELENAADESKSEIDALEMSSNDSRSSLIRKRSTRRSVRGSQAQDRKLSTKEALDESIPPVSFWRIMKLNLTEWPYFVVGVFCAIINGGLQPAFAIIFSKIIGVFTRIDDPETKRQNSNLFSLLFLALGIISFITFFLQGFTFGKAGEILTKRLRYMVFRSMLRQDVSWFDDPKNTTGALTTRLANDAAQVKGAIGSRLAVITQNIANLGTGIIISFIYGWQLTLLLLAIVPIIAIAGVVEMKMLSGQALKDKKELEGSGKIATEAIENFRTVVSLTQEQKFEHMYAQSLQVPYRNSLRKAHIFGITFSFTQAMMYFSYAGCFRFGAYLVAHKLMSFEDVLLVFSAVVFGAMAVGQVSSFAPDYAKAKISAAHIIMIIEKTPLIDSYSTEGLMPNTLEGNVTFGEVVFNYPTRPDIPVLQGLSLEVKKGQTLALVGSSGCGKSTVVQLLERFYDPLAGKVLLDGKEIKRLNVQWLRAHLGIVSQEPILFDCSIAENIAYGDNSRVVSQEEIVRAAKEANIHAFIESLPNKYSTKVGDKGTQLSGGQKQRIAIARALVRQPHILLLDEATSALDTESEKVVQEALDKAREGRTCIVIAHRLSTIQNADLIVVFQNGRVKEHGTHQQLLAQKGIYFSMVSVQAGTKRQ
T2 sequence (P08183 whole entry): as above
T1 sequence (P33527 whole entry): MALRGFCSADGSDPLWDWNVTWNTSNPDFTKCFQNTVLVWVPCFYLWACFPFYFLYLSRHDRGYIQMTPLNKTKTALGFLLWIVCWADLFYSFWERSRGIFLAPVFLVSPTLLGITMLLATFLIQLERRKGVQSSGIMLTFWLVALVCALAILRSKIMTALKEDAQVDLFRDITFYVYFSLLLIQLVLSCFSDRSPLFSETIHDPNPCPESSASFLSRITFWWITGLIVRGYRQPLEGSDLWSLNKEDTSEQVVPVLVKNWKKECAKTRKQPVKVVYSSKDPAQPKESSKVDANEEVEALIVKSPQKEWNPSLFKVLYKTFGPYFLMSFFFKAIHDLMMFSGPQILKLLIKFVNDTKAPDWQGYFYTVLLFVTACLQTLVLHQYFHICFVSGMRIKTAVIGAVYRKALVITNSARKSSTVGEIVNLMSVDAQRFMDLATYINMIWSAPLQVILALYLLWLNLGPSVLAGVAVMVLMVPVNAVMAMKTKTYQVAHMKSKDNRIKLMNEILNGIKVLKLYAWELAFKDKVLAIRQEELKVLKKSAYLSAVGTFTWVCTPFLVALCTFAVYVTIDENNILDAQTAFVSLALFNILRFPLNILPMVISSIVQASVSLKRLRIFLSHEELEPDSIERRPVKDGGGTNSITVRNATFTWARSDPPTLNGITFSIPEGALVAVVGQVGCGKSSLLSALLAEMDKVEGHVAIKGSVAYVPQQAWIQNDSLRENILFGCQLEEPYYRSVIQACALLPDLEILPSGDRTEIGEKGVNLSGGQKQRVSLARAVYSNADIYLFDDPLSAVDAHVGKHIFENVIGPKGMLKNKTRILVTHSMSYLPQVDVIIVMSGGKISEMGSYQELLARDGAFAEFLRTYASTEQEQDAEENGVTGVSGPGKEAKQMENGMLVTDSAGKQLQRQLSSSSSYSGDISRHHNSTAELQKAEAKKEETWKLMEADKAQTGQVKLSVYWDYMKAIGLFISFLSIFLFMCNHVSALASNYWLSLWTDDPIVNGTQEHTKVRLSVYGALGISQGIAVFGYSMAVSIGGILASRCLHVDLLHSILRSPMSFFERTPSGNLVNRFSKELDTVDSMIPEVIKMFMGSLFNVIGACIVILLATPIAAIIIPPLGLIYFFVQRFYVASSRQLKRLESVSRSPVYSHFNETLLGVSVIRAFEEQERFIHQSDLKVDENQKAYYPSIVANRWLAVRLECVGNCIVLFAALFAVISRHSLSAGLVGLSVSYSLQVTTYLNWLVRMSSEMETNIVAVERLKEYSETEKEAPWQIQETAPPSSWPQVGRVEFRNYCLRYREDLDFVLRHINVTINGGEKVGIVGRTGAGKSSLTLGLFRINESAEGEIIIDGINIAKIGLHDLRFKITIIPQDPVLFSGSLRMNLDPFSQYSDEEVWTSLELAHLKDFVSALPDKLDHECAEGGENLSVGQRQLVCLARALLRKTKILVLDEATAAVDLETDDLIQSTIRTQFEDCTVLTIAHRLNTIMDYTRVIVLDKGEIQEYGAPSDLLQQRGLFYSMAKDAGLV

The term inhibition denotes the share of the control response that was lost under treatment. What is called IC50 is the concentration that gives 50% inhibition. The compound `CC(C)(C)c1cc(-c2ccc(C(=O)O)s2)cc(C(C)(C)C)[se+]1` gave an inhibition at 5 µM in [1] of 15%. Also, the fold induction at 0.5 h at P-gp (ABCB1) is < 1.4. The compound also showed an IC50 in [2] of 111 µM.
For orientation: logD means lipophilicity at a set pH, counting ionised and neutral species. A lower logD goes with lower lipophilicity. As for `CN(C)c1ccc(-c2cc(-c3ccc(C(=S)N4CCCCC4)s3)cc(C(C)(C)C)[s+]2)cc1.[Cl-]`, in data set [3], the logD at 1 h is 2.1. In addition, the Papp A-B at 1 h, 5 µM in the data set with P-glycoprotein (MDR1) [4] came out at 0.03 ×10⁻⁶ cm/s. Testing at 30 µM in data set [5] gave an inhibition of 93%. The Papp B-A at 1 h, 5 µM in the data set with P-glycoprotein (MDR1) [6] turned out to be 32 ×10⁻⁶ cm/s. Also, the inhibition was 31% in the data set with MDCK-II [7] and 74% with MDCK-II [12]. Besides, the 50% inhibitory concentration (IC50) in data set [8] is 11.5 µM; in data set [9] it was 38 µM. Moreover, the fold induction at 0.5 h on P-gp (ABCB1) amounted to 5.2. The same compound displayed an inhibition at 10 µM in [10] of 93%. For the same compound, at 1 µM the inhibition in [11] was 36%. For the same compound, the Ratio in data set [13] turned out to be 705.
With `CC(C)(C)c1cc(-c2ccc(C(=O)O)s2)cc(C(C)(C)C)[te+]1`, the inhibition at 5 µM in [1] came to 24%. Besides, on P-gp (ABCB1), the fold induction at 0.5 h was < 1.4. Further, in [2], the IC50 turned out to be 162 µM.
Regarding `CC(C)(C)c1cc(-c2ccc(C(=S)N3CCCCC3)s2)cc(C(C)(C)C)[s+]1.F[P-](F)(F)(F)(F)F`, in [5], the inhibition at 30 µM was 71%. Also, in data set [14], the “fold change (FC)” value was 4.4.
